The values below come from ChEMBL document CHEMBL1131154, “Quantitative structure-activity relationships of 2, 4-diamino-5-(2-X-benzyl)pyrimidines versus bacterial and avian dihydrofolate reductase” (J Med Chem, 1998).

The structures appear in SMILES notation.

Assay [1] addresses T1, Dihydrofolate reductase (Gallus gallus, UniProt P00378).
T1 sequence (P00378 whole entry): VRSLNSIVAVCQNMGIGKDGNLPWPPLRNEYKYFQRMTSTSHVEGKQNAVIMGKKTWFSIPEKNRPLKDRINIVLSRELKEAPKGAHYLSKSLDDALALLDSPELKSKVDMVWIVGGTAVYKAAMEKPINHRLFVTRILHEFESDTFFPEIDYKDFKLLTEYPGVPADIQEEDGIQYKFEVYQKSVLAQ
Briefly: Inhibition of chicken liver Dihydrofolate reductase (dihydrofolate reductase). The essentials:
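Chicken liver DHFR vial (0.19 unit/mL) dissolved in 24 mL of 200 μM NADPH. Inhibitors in DMSO, final ≤0.5%. Activity with and without inhibitor read at 340 nm by stopped-flow spectrophotometry as NADPH is oxidized and dihydrofolate reduced.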

Assay [2] can be described thus: Selectivity measured as log[1/Ki(Lactobacillus casei DHFR)]-log[1/Ki(chicken liver DHFR)]. The method, boiled down:
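Selectivity index calculated as log(1/Ki) for L. casei DHFR minus log(1/Ki) for chicken liver DHFR. Both Ki values came from stopped-flow 340 nm NADPH-oxidation assays, with jackknife estimation.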

The target in assay [3] is Dihydrofolate reductase (Lactobacillus casei, UniProt P00381). The assay is described as follows: Inhibition of Dihydrofolate reductase from Lactobacillus casei. On the set-up: species or system Lacticaseibacillus casei. The essentials:
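L. casei DHFR, from lyophilized powder, dissolved to about 0.5 unit/mL in 0.05 M Tris pH 7.20 with 50 mM mercaptoethanol and stored at −20 °C. Dihydrofolate and NADPH solutions kept at 0 °C. Inhibitors in DMSO, final ≤0.5%. Stopped-flow spectrophotometry at 340 nm followed NADPH oxidation and dihydrofolate reduction. Ki with 95% confidence limits by jackknife.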

Sequence of Dihydrofolate reductase (Lactobacillus casei, UniProt P00381) (P00381 whole entry): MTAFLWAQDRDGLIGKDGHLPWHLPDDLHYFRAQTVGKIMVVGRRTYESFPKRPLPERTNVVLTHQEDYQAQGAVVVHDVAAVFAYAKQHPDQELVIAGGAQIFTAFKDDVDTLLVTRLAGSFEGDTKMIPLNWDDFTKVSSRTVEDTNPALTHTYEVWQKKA

In the case of `COCc1ccccc1Cc1cnc(N)nc1N`, the Ki on Dihydrofolate reductase [1] is 39.8 µM; at Dihydrofolate reductase [3] it was 28.2 µM. The compound also registered a Selectivity index in assay [2] of 0.15.
`Cc1ccccc1Cc1cnc(N)nc1N`: the Selectivity index in assay [2] was 0.49. Moreover, affinity at Dihydrofolate reductase [3] was put at a Ki of 9.55 µM.
Consider `Nc1ncc(Cc2ccccc2OCc2ccccc2)c(N)n1`, for which the Ki was 9.12 µM at Dihydrofolate reductase [1] and 18.2 µM on Dihydrofolate reductase [3]. This compound showed a Selectivity index in assay [2] of -0.3.
In turn, `CCOc1ccccc1Cc1cnc(N)nc1N` registered a Selectivity index in assay [2] of 0.09. In addition, on Dihydrofolate reductase [3], the Ki is 20 µM.
`CCCCOc1ccccc1Cc1cnc(N)nc1N` showed a Selectivity index in assay [2] of -0.61. At Dihydrofolate reductase [3], this compound showed a Ki of 35.5 µM.
For the compound `COc1cccc(Cc2cnc(N)nc2N)c1`, the Selectivity index in assay [2] was determined as 1.48.
For `CCCCCCOc1ccccc1Cc1cnc(N)nc1N`, the Ki at Dihydrofolate reductase [1] is 7.94 µM; on Dihydrofolate reductase [3] it was 100 µM. Moreover, in assay [2], the Selectivity index is -1.1.
With `Nc1ncc(Cc2ccccc2F)c(N)n1`, the values for the Ki on Dihydrofolate reductase [1] and at Dihydrofolate reductase [3] were 43.7 µM and 9.55 µM, respectively. The same compound registered a Selectivity index in assay [2] of 0.66.
Consider `Nc1ncc(Cc2ccccc2I)c(N)n1`, for which the Ki on Dihydrofolate reductase [1] is 8.71 µM; at Dihydrofolate reductase [3], 11.5 µM. Further, the Selectivity index in assay [2] is -0.12.
As for `Nc1ncc(Cc2ccccc2O)c(N)n1`, the Ki at Dihydrofolate reductase [1] was 89.1 µM; at Dihydrofolate reductase [3], 110 µM. The Selectivity index in assay [2] was -0.09.
For `COc1ccccc1Cc1cnc(N)nc1N`, in that order: 28.8 µM, 10 µM and 0.46.
In the case of `CS(=O)(=O)Oc1ccccc1Cc1cnc(N)nc1N`, the results for the Ki at Dihydrofolate reductase [1] and at Dihydrofolate reductase [3] were 22.9 µM and 85.1 µM, respectively. The compound further came in with a Selectivity index in assay [2] of -0.57.
Take `Nc1ncc(Cc2ccccc2Br)c(N)n1`: the Ki at Dihydrofolate reductase [1] is 12.3 µM; on Dihydrofolate reductase [3], 10 µM. In assay [2], this compound registered a Selectivity index of 0.09.
With `C=CCOc1ccccc1Cc1cnc(N)nc1N`, the Ki on Dihydrofolate reductase [1] was 21.4 µM; on Dihydrofolate reductase [3] it was 13.5 µM. The compound further had a Selectivity index in assay [2] of 0.2.
In turn, `Nc1ncc(Cc2ccccc2)c(N)n1` registered a Selectivity index in assay [2] of 0.49.
As for `Nc1ncc(Cc2ccccc2Cl)c(N)n1`, the Ki at Dihydrofolate reductase [1] is 17.4 µM; on Dihydrofolate reductase [3], 9.55 µM. Also, in assay [2], the Selectivity index is 0.26.
For `NC(=O)COc1ccccc1Cc1cnc(N)nc1N`, the Ki at Dihydrofolate reductase [1] was 33.9 µM; on Dihydrofolate reductase [3] it was 79.4 µM. The Selectivity index in assay [2] is -0.37.
